Assay results published in ChEMBL document CHEMBL1131263, “Substituted tetrahydropyrrolo[2,1-b]oxazol-5(6H)-ones and tetrahydropyrrolo[2,1-b]thiazol-5(6H)-ones as hypoglycemic agents” (1998).

Assays:
[1] = lowest concentration at which glucose utilized was greater than or equal to 140% of control value tested in a glucose utilization L6 myocyte in vitro assay; format: functional, Rattus norvegicus
Outline: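 Differentiated rat L6 myotubes (day 11 or 13 after plating) exposed 20 h to compound in serum-free DMEM with 15 mM glucose and 1% final DMSO. Tested in quadruplicate at 3, 10, 30, 100, 300 µM. Glucose left in the medium read by glucose oxidase. Value is the lowest concentration giving at least 40% more utilization than control.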

Mus musculus [2] = assay: compound was tested in vivo for lower blood glucose levels in diabetic obese ob/ob mice by measuring postprandial blood glucose level on day 3 after 2 hours at 200 uM/kg oral dose; format: functional
Outline: (§1)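 Adult male C57BL ob/ob mice, fed, grouped (6/group) and matched for blood glucose on day 0; mice under 150 mg/dL excluded. Oral dosing in the morning on days 1-3, vehicle 0.5% CMC with 0.2% Tween-80. Significance versus vehicle.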

Mus musculus [3] = assay: compound was tested in vivo for lower blood glucose levels in diabetic obese ob/ob mice by measuring postprandial blood glucose level on day 3 after 8 hours at 200 uM/kg oral dose; format: functional; outline: as §1
Mus musculus [4] = assay: compound was tested in vivo for lower blood glucose levels in diabetic obese ob/ob mice by measuring postprandial blood glucose level on day1 after 2 hours at 200 uM/kg oral dose; format: functional; outline: as §1
Mus musculus [5] = assay: compound was tested in vivo for lower blood glucose levels in diabetic obese ob/ob mice by measuring postprandial blood glucose level on day1 after 4 hours at 200 uM/kg oral dose; format: functional; outline: as §1
Mus musculus [6] = assay: compound was tested in vivo for lower blood glucose levels in diabetic obese ob/ob mice by measuring postprandial blood glucose level on day 3 after 4 hours at 200 uM/kg oral dose; format: functional; outline: as §1
[7] = compound was tested in vivo for lower blood glucose levels in diabetic obese ob/ob mice by measuring postprandial blood glucose level on day1 after 4 hours at 15.86 uM/kg oral dose.; format: functional, Mus musculus; outline: as §1
[8] = compound was tested in vivo for lower blood glucose levels in diabetic obese ob/ob mice by measuring postprandial blood glucose level on day1 after 2 hours at 15.86 uM/kg oral dose.; format: functional, Mus musculus; outline: as §1
Mus musculus [9] = assay: In vivo lowering of blood glucose levels in diabetic obese ob/ob mice by measuring postprandial blood glucose level on day 3 after 8 hours at 300 uM/kg oral dose; format: functional; outline: as §1
Mus musculus [10] = assay: compound was tested in vivo for lower blood glucose levels in diabetic obese ob/ob mice by measuring postprandial blood glucose level on day1 after 4 hours at 300 uM/kg oral dose *p < 0.05; format: functional; outline: as §1
Mus musculus [11] = assay: In vivo lowering of blood glucose levels in diabetic obese ob/ob mice by measuring postprandial blood glucose level on day 3 after 4 hours at 300 uM/kg oral dose; format: functional; outline: as §1
Mus musculus [12] = assay: In vivo lowering of blood glucose levels in diabetic obese ob/ob mice, measuring postprandial blood glucose level on day 3 after 2 hours at 300 uM/kg oral dose; format: functional; outline: as §1
Mus musculus [13] = assay: In vivo lowering of blood glucose levels in diabetic obese ob/ob mice, measuring postprandial blood glucose level on day1 after 2 hours at 300 uM/kg oral dose; format: functional; outline: as §1
Mus musculus [14] = assay: In vivo lowering of blood glucose levels in diabetic obese ob/ob mice by measuring postprandial blood glucose level on day1 after 4 hours at 300 uM/kg oral dose; format: functional; outline: as §1

SMILES: O=C1C[C@@H]2O[C@@H](CO)CN12
- Lowest effective concentration for glucose utilization ≥140% of control [1]: 30 µM
- Efficacy (Mus musculus [2]): 53%
- Efficacy (Mus musculus [3]): 44%
- Efficacy (Mus musculus [4]): 66%
- Efficacy (Mus musculus [5]): 86%
- Efficacy (Mus musculus [6]): 23%

SMILES: CC(C)C(N)C(=O)NC(C(=O)O)C(O)[C@H]1CN2C(=O)C[C@@H]2O1 (some centres not stated)
- Lowest effective concentration for glucose utilization ≥140% of control [1]: 10 µM
- Efficacy [7]: 63%
- Efficacy [8]: 63%

SMILES: OCc1cc(-c2ccc(C(F)(F)F)cc2)no1
- Lowest effective concentration for glucose utilization ≥140% of control [1]: 100 µM
- Efficacy (Mus musculus [9]): 50%
- Efficacy (Mus musculus [10]): 52%
- Efficacy (Mus musculus [11]): 48%
- Efficacy (Mus musculus [12]): 6%
- Efficacy (Mus musculus [13]): 14%

SMILES: COC(=O)N1C[C@H](COc2ccc(Cl)cc2)O[C@@H]1c1ccc(Cl)c(Cl)c1
- Lowest effective concentration for glucose utilization ≥140% of control [1]: 30 µM
- Efficacy (Mus musculus [9]): -9%
- Efficacy (Mus musculus [11]): 19%
- Efficacy (Mus musculus [12]): 25%
- Efficacy (Mus musculus [14]): 40%
- Efficacy (Mus musculus [13]): 13%

SMILES: CC(C)(O)c1cc(-c2ccc(Oc3ccccc3)cc2)no1
- Lowest effective concentration for glucose utilization ≥140% of control [1]: 30 µM
- Efficacy (Mus musculus [9]): 55%
- Efficacy (Mus musculus [11]): 60%
- Efficacy (Mus musculus [12]): 61%
- Efficacy (Mus musculus [14]): -2%
- Efficacy (Mus musculus [13]): 6%

SMILES: O=C1CC[C@]2(c3ccc(Cl)c(Cl)c3)OC(COc3ccc(Cl)cc3)CN12 (some centres not stated)
- Lowest effective concentration for glucose utilization ≥140% of control [1]: 10 µM
- Efficacy (Mus musculus [9]): 78%
- Efficacy (Mus musculus [11]): 80%
- Efficacy (Mus musculus [12]): 70%
- Efficacy (Mus musculus [14]): 36%
- Efficacy (Mus musculus [13]): 0%

SMILES: CC(=O)N1C[C@H](COc2ccc(Cl)cc2)O[C@@H]1c1ccc(Cl)cc1
- Lowest effective concentration for glucose utilization ≥140% of control [1]: 100 µM
- Efficacy (Mus musculus [9]): 54%
- Efficacy (Mus musculus [11]): 54%
- Efficacy (Mus musculus [12]): 42%
- Efficacy (Mus musculus [14]): 0%
- Efficacy (Mus musculus [13]): 10%

SMILES: O=C1CC[C@]2(c3cccnc3)O[C@H](COc3ccc(Cl)cc3)CN12
- Lowest effective concentration for glucose utilization ≥140% of control [1]: 300 µM
- Efficacy (Mus musculus [9]): 35%
- Efficacy (Mus musculus [11]): 22%
- Efficacy (Mus musculus [12]): 1%
- Efficacy (Mus musculus [14]): 20%
- Efficacy (Mus musculus [13]): 22%

SMILES: O=C1CC[C@]2(c3ccc(Oc4ccccc4)cc3)O[C@H](COc3ccc(Cl)cc3)CN12
- Lowest effective concentration for glucose utilization ≥140% of control [1]: 10 µM
- Efficacy (Mus musculus [9]): -3%
- Efficacy (Mus musculus [11]): -25%
- Efficacy (Mus musculus [12]): 2%
- Efficacy (Mus musculus [14]): -6%
- Efficacy (Mus musculus [13]): -29%

SMILES: O=C1CC[C@]2(c3ccccc3)O[C@H](COc3ccc(Cl)cc3)CN12
- Lowest effective concentration for glucose utilization ≥140% of control [1]: 100 µM
- Efficacy (Mus musculus [9]): -28%
- Efficacy (Mus musculus [11]): -16%
- Efficacy (Mus musculus [12]): 18%
- Efficacy (Mus musculus [14]): 45%
- Efficacy (Mus musculus [13]): 3%

SMILES: O=C1CC[C@]2(c3ccc4ccccc4c3)O[C@H](COc3ccc(Cl)cc3)CN12
- Lowest effective concentration for glucose utilization ≥140% of control [1]: 30 µM
- Efficacy (Mus musculus [9]): 39%
- Efficacy (Mus musculus [11]): 62%
- Efficacy (Mus musculus [12]): 49%
- Efficacy (Mus musculus [14]): 37%
- Efficacy (Mus musculus [13]): 21%

SMILES: O=C1CC[C@]2(c3ccc(Cl)cc3)OCCN12
- Lowest effective concentration for glucose utilization ≥140% of control [1]: >1000 µM
- Efficacy (Mus musculus [9]): 11%
- Efficacy (Mus musculus [11]): 28%
- Efficacy (Mus musculus [12]): 23%
- Efficacy (Mus musculus [14]): 7%
- Efficacy (Mus musculus [13]): 21%

SMILES: O=C1CC[C@]2(c3ccc4oc5ccccc5c4c3)O[C@H](COc3ccc(Cl)cc3)CN12
- Lowest effective concentration for glucose utilization ≥140% of control [1]: 30 µM
- Efficacy (Mus musculus [9]): 7%
- Efficacy (Mus musculus [11]): 16%
- Efficacy (Mus musculus [12]): 8%
- Efficacy (Mus musculus [14]): -43%
- Efficacy (Mus musculus [13]): -25%

SMILES: O=C1CC[C@]2(c3ccc(Cl)cc3)S[C@@H](COc3ccc(Cl)cc3)CN12
- Lowest effective concentration for glucose utilization ≥140% of control [1]: 10 µM
- Efficacy (Mus musculus [9]): 35%
- Efficacy (Mus musculus [11]): 48%
- Efficacy (Mus musculus [12]): 44%
- Efficacy (Mus musculus [14]): 3%
- Efficacy (Mus musculus [13]): 9%

SMILES: CC(=O)N1C[C@@H](COc2ccc(Cl)cc2)O[C@@H]1c1ccc(Cl)c(Cl)c1
- Lowest effective concentration for glucose utilization ≥140% of control [1]: 30 µM
- Efficacy (Mus musculus [9]): 61%
- Efficacy (Mus musculus [11]): 70%
- Efficacy (Mus musculus [12]): 69%
- Efficacy (Mus musculus [14]): 26%
- Efficacy (Mus musculus [13]): 8%

SMILES: O=C1CC[C@]2(c3ccc(-c4ccccc4)cc3)O[C@H](COc3ccc(Cl)cc3)CN12
- Lowest effective concentration for glucose utilization ≥140% of control [1]: 10 µM
- Efficacy (Mus musculus [9]): 7%
- Efficacy (Mus musculus [11]): 35%
- Efficacy (Mus musculus [12]): 20%
- Efficacy (Mus musculus [14]): 17%
- Efficacy (Mus musculus [13]): 16%

SMILES: O=C1CC[C@]2(c3ccc4c(c3)CCc3ccccc3-4)O[C@H](COc3ccc(Cl)cc3)CN12
- Lowest effective concentration for glucose utilization ≥140% of control [1]: 30 µM
- Efficacy (Mus musculus [9]): 45%
- Efficacy (Mus musculus [11]): 56%
- Efficacy (Mus musculus [12]): 51%
- Efficacy (Mus musculus [14]): 38%
- Efficacy (Mus musculus [13]): 31%

SMILES: CS(=O)(=O)N1C[C@H](COc2ccc(Cl)cc2)O[C@@H]1c1ccc(Cl)cc1
- Lowest effective concentration for glucose utilization ≥140% of control [1]: 100 µM
- Efficacy (Mus musculus [9]): 29%
- Efficacy (Mus musculus [11]): 59%
- Efficacy (Mus musculus [12]): 35%
- Efficacy (Mus musculus [14]): -4%
- Efficacy (Mus musculus [13]): -12%

SMILES: O=C1CC[C@]2(c3ccc4ccccc4c3)O[C@@H](COc3ccc(Cl)cc3)CN12
- Lowest effective concentration for glucose utilization ≥140% of control [1]: >300 µM
- Efficacy (Mus musculus [9]): 8%
- Efficacy (Mus musculus [11]): 7%
- Efficacy (Mus musculus [12]): 13%
- Efficacy (Mus musculus [14]): -11%
- Efficacy (Mus musculus [13]): -6%

SMILES: O=C1CC[C@]2(c3ccc(Cl)cc3)O[C@H](COc3ccc(Cl)cc3)CN12
- Lowest effective concentration for glucose utilization ≥140% of control [1]: 30 µM
- Efficacy (Mus musculus [2]): 14%
- Efficacy (Mus musculus [3]): -26%
- Efficacy (Mus musculus [4]): 31%
- Efficacy (Mus musculus [5]): 46%
- Efficacy (Mus musculus [6]): -15%
